Measurements from ChEMBL document CHEMBL4613302, “Synthesis and Antiproliferative Activity of Nitric Oxide-Donor Largazole Prodrugs” (ACS Med Chem Lett, 2020).
Activity calls are given as the source filed them. The calls are words filed in the database; no cut-off is given here.

What was measured:
U2OS [1] = test: Antiproliferative activity against human U2OS cells assessed as reduction in cell viability incubated for 72 hrs by MTT assay; type: functional, cell-based
Method in brief: (§1)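 Growth inhibition was read at 24, 48 and 72 h in U-2OS, Caco-2 and IMR-32 cells. EC50 values are the mean of n = 3 independent experiments ± SEM.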

U2OS [2] = test: Antiproliferative activity against human U2OS cells assessed as reduction in cell viability incubated for 24 hrs by MTT assay; type: functional, cell-based; method in brief: as §1
U2OS [3] = test: Antiproliferative activity against human U2OS cells assessed as reduction in cell viability incubated for 48 hrs by MTT assay; type: functional, cell-based; method in brief: as §1
[4] = Stability of compound in human plasma assessed as compound hydrolysis at 500 ug/ml measured upto 24 hrs by HPLC-UV/MS analysis; type: ADME, cell-free
IMR-32 [5] = test: Antiproliferative activity against human IMR32 cells assessed as reduction in cell viability incubated for 24 hrs by MTT assay; type: functional, cell-based; conditions: IMR-32, 24 h; method in brief: as §1
IMR-32 [6] = test: Antiproliferative activity against human IMR32 cells assessed as reduction in cell viability incubated for 48 hrs by MTT assay; type: functional, cell-based; conditions: IMR-32, 48 h; method in brief: as §1
Caco-2 [7] = test: Antiproliferative activity against human Caco2 cells assessed as reduction in cell viability incubated for 48 hrs by MTT assay; type: functional, cell-based; conditions: Caco-2, 48 h; method in brief: as §1
[8] = Induction of NO production in PBS buffer at 0.1 mM measured for 1 to 24 hrs by Griess method; type: functional
Method in brief: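 Compound at 0.1 mM in 50 mM phosphate buffer, pH 7.4, incubated at 37 °C without l-cysteine. Released NO was measured as nitrite by the Griess method and given as % of the initial compound concentration at 1, 5 and 24 h. Values are the average of three independent experiments.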

IMR-32 [9] = test: Antiproliferative activity against human IMR32 cells assessed as reduction in cell viability incubated for 72 hrs by MTT assay; type: functional, cell-based; conditions: IMR-32, 72 h; method in brief: as §1
Caco-2 [10] = test: Antiproliferative activity against human Caco2 cells assessed as reduction in cell viability incubated for 72 hrs by MTT assay; type: functional, cell-based; conditions: Caco-2, 72 h; method in brief: as §1
[11] = Chemical stability of compound in HEPES assessed as compound hydrolysis at 500 ug/ml measured upto 24 hrs by HPLC-UV/MS analysis; type: physicochemical
Caco-2 [12] = test: Antiproliferative activity against human Caco2 cells assessed as reduction in cell viability incubated for 24 hrs by MTT assay; type: functional, cell-based; conditions: Caco-2, 24 h; method in brief: as §1
[13] = Chemical stability of compound in DMSO assessed as compound hydrolysis at 500 ug/ml measured upto 24 hrs by HPLC-UV/MS analysis; type: physicochemical
[14] = Induction of NO production in PBS buffer at 0.1 mM in presence of L-cysteine measured for 1 to 24 hrs by Griess method; type: functional
Method in brief: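 Griess assay for NO release: each compound at 0.1 mM in 50 mM phosphate buffer, pH 7.4, at 37 °C, with l-cysteine at 0.5 mM and at 5 mM. Nitrite yield is given as % of the initial compound concentration at 1 h, 5 h and 24 h. Values are the average of three independent experiments.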

EC50 (U2OS [1]) [µM]	EC50 (U2OS [2]) [µM]	EC50 (U2OS [3]) [µM]	Stability [4]	EC50 (Caco-2 [7]) [µM]	EC50 (Caco-2 [10]) [µM]	Stability [11]	EC50 (Caco-2 [12]) [µM]	Stability [13]	SMILES	EC50 (IMR-32 [5]) [µM]	EC50 (IMR-32 [6]) [µM]	Activity [8]	EC50 (IMR-32 [9]) [µM]	Activity [14]
1	0.468	0.741	Stable	0.00562	0.00447	Stable	9.12	Stable	CC(C)[C@@H]1NC(=O)[C@]2(C)CSC(=N2)c2csc(n2)CNC(=O)C[C@@H](/C=C/CCSC(=O)CCC(CO[N+](=O)[O-])O[N+](=O)[O-])OC1=O (some centres not stated)	0.0295	0.0617	Active	0.0501	Active
0.17	1.95	0.309	Stable	0.038	0.00813	Stable	11.2	Stable	CC(C)[C@@H]1NC(=O)[C@]2(C)CSC(=N2)c2csc(n2)CNC(=O)C[C@@H](/C=C/CCSC(=O)CCCCO[N+](=O)[O-])OC1=O	0.0151	0.0195	Active	0.012	Active

SMILES	EC50 (U2OS [1]) [µM]	EC50 (U2OS [2]) [µM]	EC50 (U2OS [3]) [µM]	Stability [4]	EC50 (Caco-2 [7]) [µM]	EC50 (Caco-2 [10]) [µM]	Stability [11]	EC50 (Caco-2 [12]) [µM]	Stability [13]	EC50 (IMR-32 [5]) [µM]	EC50 (IMR-32 [6]) [µM]	Activity [8]	EC50 (IMR-32 [9]) [µM]	Activity [14]
CCCCCCCC(=O)SCC/C=C/[C@@H]1CC(=O)NCc2nc(cs2)C2=N[C@@](C)(CS2)C(=O)N[C@@H](C(C)C)C(=O)O1 [LARGAZOLE]	0.331	20.4	0.372	–	0.759	0.0145	–	> 10000	–	0.0347	0.0302	–	0.0123	–
